In publication PMC4828309 (European journal of immunology, 2016):
“Also recorded” adds a separate entry of the source. Blank lines part the entries; values can stand above or below the molecule they belong to. No end group written: not given here.

How the values were obtained:
DQ8 [1] = experiment: Cell surface CLIP by flow cytometry, 293T cells expressing DQ8; assay type: cell-based, human
Method in brief: (§1)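 Human 293T cells (no endogenous Ii, DM or DQ) were lentivirally transduced with full-length DQ α/β (T2A-linked, GFP vector), Ii, and DM (mCherry vector). They were sorted for GFP, DQ and mCherry. Surface staining used PerCP-Cy5.5 Cer.CLIP1 and biotinylated SPVL3 anti-DQ with streptavidin-APC or -PE-Cy7. Gating was on matched GFP/mCherry levels. Read-outs were MFI and the CLIP/DQ MFI ratio with vs without DM, from 3 independent experiments, mean + SD.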

DQ8 βE86A = experiment: Cell surface CLIP by flow cytometry, 293T cells expressing DQ8 βE86A mutant; assay type: cell-based, human; details: 293T + Ii, with vs without DM; βE86A disrupts two H-bonds; CLIP/DQ ratio
DQ8 βT89G = experiment: Cell surface CLIP by flow cytometry, 293T cells expressing DQ8 βT89G mutant; assay type: cell-based, human; details: 293T + Ii, with vs without DM; βT89G disrupts one H-bond; CLIP/DQ ratio
[2] = test system: DQ2 with Gly at position 53; details: ref [22]; cited from earlier work
DQ alleles in T2 cells = assay type: cell-based, human; details: T2 lymphoblastoid cells, absence or presence of HLA-DM, flow cytometry
Method in brief: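 Human B-cell hybrid T2 line (endogenous Ii, MHC class II region deleted) expressing each DQ allele with or without HLA-DM. Cells surface-stained with PerCP-Cy5.5 anti-CLIP (Cer.CLIP1) and biotinylated anti-DQ (SPVL3) detected by streptavidin-APC or -PE-Cy7, alongside isotype-matched controls. Analysed by flow cytometry.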

sDQ6 = experiment: FP assay of CLIP dissociation from sDQ6; assay type: binding, human; details: 50 nM sDQ6-^488CLIP, sDM 0 to 2000 nM, 37°C, pH 5.0
Method in brief: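 sDQ6 secreted by lentivirus-transduced 293T cells, purified by His-resin then anti-DQ affinity, and thrombin-cleaved overnight. It was loaded with Alexa 488-labelled CLIP (1:5) plus 100 nM sDM for 3 h at 37°C in pH 5.0 citrate-phosphate/NaCl/Tween buffer, then spin-desalted. 50 nM complex, 0–2000 nM sDM and 100 μM unlabelled CLIP1 were read by FP at 37°C. FP was normalised to free-peptide background; rate enhancement was expressed relative to no-DM rate.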

DQ2 [3] = experiment: Cell surface CLIP by flow cytometry, 293T cells expressing DQ2; assay type: cell-based, human
Method in brief: as §1

DQ8-2 [4] = experiment: Cell surface CLIP by flow cytometry, 293T cells expressing DQ8-2 trans-dimer; assay type: cell-based, human
Method in brief: as §1

DQ6 [5] = experiment: Peptide elution and HPLC-MS/MS, DQ6; parameters: species or system human; details: 293T DQ6+Ii+DM, 2 independent experiments
Method in brief: (§2)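 About 1×10^9 sorted, stably transduced 293T cells expressing DQ+Ii or DQ+Ii+DM were lysed. DQ was captured with anti-DQ mAb SPVL3 on protein A beads. Bound peptides were eluted, separated by HPLC and sequenced by HPLC-MS/MS. Nested Ii-derived peptides were assigned to the CLIP1 core or the CLIP2 register. Results come from 2 independent experiments.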

DQ2-8 [6] = experiment: Cell surface CLIP by flow cytometry, 293T cells expressing DQ2-8 trans-dimer; assay type: cell-based, human
Method in brief: as §1

DQ6 [7] = experiment: Cell surface CLIP by flow cytometry, 293T cells expressing DQ6; assay type: cell-based, human; details: CerCLIP.1 mAb
Method in brief: as §1

DQ molecules = experiment: Peptide elution and HPLC-MS/MS, several DQ molecules reported together; parameters: species or system human
Method in brief: as §2

DQ1 [8] = experiment: Cell surface CLIP by flow cytometry, 293T cells expressing DQ1; assay type: cell-based, human; details: 293T DQ1, even in the absence of DM, CerCLIP.1 mAb
Method in brief: as §1

DQ8-2 [9] = experiment: Peptide elution and HPLC-MS/MS, DQ8-2; parameters: species or system human; details: 293T DQ8-2+Ii+DM, 2 independent experiments
Method in brief: as §2

DQ1 [10] = experiment: Peptide elution and HPLC-MS/MS, DQ1; parameters: species or system human
Method in brief: as §2

DQ2 [11] = experiment: Peptide elution and HPLC-MS/MS, DQ2; parameters: species or system human; details: 293T DQ2+Ii+DM, 2 independent experiments
Method in brief: as §2

DQ8 [12] = experiment: Peptide elution and HPLC-MS/MS, DQ8; parameters: species or system human; details: 293T DQ8+Ii+DM, 2 independent experiments
Method in brief: as §2

DQ2-8 [13] = experiment: Peptide elution and HPLC-MS/MS, DQ2-8; parameters: species or system human; details: 293T DQ2-8+Ii+DM, 2 independent experiments
Method in brief: as §2

[14] = biological target: soluble recombinant HLA-DQ8 (human); experiment: fluorescence polarisation
[15] = biological target: soluble recombinant HLA-DQ6 (human); experiment: fluorescence polarisation

Molecule: DM: non-classical MHC protein HLA-DM catalyzing CLIP release and peptide exchange
Hierarchy of DM sensitivity among DQ molecules (DQ8 [1]; 293T DQ+Ii+DM, DQ8 compared with DQ2-8, DQ2, DQ8-2): DQ8 being the least sensitive, followed by DQ2-8, DQ2, and DQ8-2
Change in DM sensitivity of DQ8 mutant (DQ8 βE86A): partially restore sensitivity to DM
Change in DM sensitivity of DQ8 mutant (DQ8 βT89G): little change in DM sensitivity
DM sensitivity after Gly insertion at α53 of DQ2 [2]: restored DM sensitivity; also recorded: marked increase in DM-mediated rate enhancement in the dissociation of a DQ2 binding peptide
DM editing of CLIP in T2 cells (DQ alleles in T2 cells): DQ2 and DQ2-8 were less sensitive to DM than DQ8
Dissociation rate versus DM concentration (sDQ6): Peptide dissociation rates increased with increasing DM concentration; also recorded: rates appeared to saturate with increasing DM concentration

Molecule: CLIP: Class II associated invariant chain peptide; Ii-derived, endogenous on DQ-expressing cells (Ac-VSK(Alexa Fluor 488)MRMATPLLMQ)
DM editing of CLIP upon DM co-expression (DQ2 [3]; 293T DQ2+Ii+DM, CerCLIP.1 mAb, flow cytometry, 3 independent experiments): relatively resistant to DM editing
Cell surface CLIP level, no DM (DQ2 [3]; 293T DQ2+Ii, absence of DM, CerCLIP.1 mAb, flow cytometry, MFI): high
DM editing resistance relative to DQ8 and DQ2-8 (DQ2 [3]; 293T, DQ2): less striking
Cell surface CLIP upon DM co-expression (DQ8-2 [4]; 293T DQ8-2+Ii+DM, CerCLIP.1 mAb, flow cytometry, 3 independent experiments): retain high levels of cell surface CLIP
Cell surface CLIP level, no DM (DQ8-2 [4]; 293T DQ8-2+Ii, absence of DM, CerCLIP.1 mAb, flow cytometry, MFI): high
DM editing resistance relative to DQ8 and DQ2-8 (DQ8-2 [4]; 293T, DQ8-2 trans-dimer): less striking
CLIP in peptide eluate, with DM (DQ6 [5]): not detected
Cell surface CLIP upon DM co-expression (DQ2-8 [6]; 293T DQ2-8+Ii+DM, CerCLIP.1 mAb, flow cytometry, 3 independent experiments): retain high levels of cell surface CLIP
Cell surface CLIP level, no DM (DQ2-8 [6]; 293T DQ2-8+Ii, absence of DM, CerCLIP.1 mAb, flow cytometry, MFI): high
Reduction in cell surface CLIP by DM (DQ2-8 [6]; 293T cells co-expressing DM with DQ2-8): little or no reduction in CLIP levels
Cell surface CLIP upon DM co-expression (DQ8 [1]; 293T DQ8+Ii+DM, CerCLIP.1 mAb, flow cytometry, 3 independent experiments): retain high levels of cell surface CLIP
Cell surface CLIP level, no DM (DQ8 [1]; 293T DQ8+Ii, absence of DM, CerCLIP.1 mAb, flow cytometry, MFI): high
Reduction in cell surface CLIP by DM (DQ8 [1]; 293T cells co-expressing DM with DQ8): little or no reduction in CLIP levels
Cell surface CLIP upon DM co-expression (DQ6 [7]; 293T DQ6+Ii+DM, 3 independent experiments): complete loss of cell surface CLIP
Cell surface CLIP level, no DM (DQ6 [7]; 293T DQ6+Ii, absence of DM, MFI): high
CLIP peptides eluted, no DM (DQ molecules; 293T DQ+Ii without DM, all DQ alleles, 2 independent experiments): prominently presented by all DQ alleles
Cell surface CLIP level, no DM (DQ1 [8]): no detectable CLIP peptide
DM editing of CLIP in T2 cells (DQ alleles in T2 cells): consistent with those obtained with 293T cells

Molecule: PSSGLGVTKQDLGPVPM [CLIPc, reference compound]
CLIPc detection in eluates (DQ molecules; DQ samples from 293T cells): detected by HPLC-MS/MS from all of the samples (DQ2, DQ2-8 and DQ8-2), except DQ8

Molecule: LPKPPKPVSKMRMATPLLMQA [CLIP1]
CLIP1 in peptide eluate, with DM (DQ8-2 [9]): detected
CLIP peptides in eluate, no DM (DQ1 [10]; 293T DQ1+Ii without DM): detected
CLIP peptides in eluate, with DM (DQ1 [10]; 293T DQ1+Ii+DM): not in samples co-expressing DM
CLIP1 in peptide eluate, with DM (DQ2 [11]): detected
CLIP1 in peptide eluate, with DM (DQ8 [12]): detected
CLIP1 in peptide eluate, with DM (DQ2-8 [13]): detected

intrinsic half-life of the complex [14]: 58 h
intrinsic half-life of the complex [15]: 7 h
B1: Alexa Fluor 488-labeled N-acetylated CLIP peptide (peptide)
peptide: Ac-VSK(Alexa Fluor 488)MRMATPLLMQ
